Assay results as given in ChEMBL document CHEMBL1667761, “3-benzylamino-β-carboline derivatives induce apoptosis through G2/M arrest in human carcinoma cells HeLa S-3” (Eur J Med Chem, 2011).
The source made the active and inactive calls. The rule behind the calls is not given here.

What was measured:
[1] = Antitumor activity against human HeLaS3 cells after 24 to 72 hrs by MTT assay; format: functional, cell-based, HeLa S3; conditions: Homo sapiens, HeLa S3
Summary of the method: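 HeLa S-3 cells (MEM, 10% FBS, HEPES, NEAA, 2 mM L-glutamine, 5% CO2, 37 °C) seeded at 2 × 10⁴ cells/ml and cultured 3 h before exposure for 24–72 h at 37 °C. MTT (2 mg/ml) added for 4 h at 37 °C, formazan dissolved in DMSO, A540 read. Viability is expressed as % of control. IC50 is the concentration giving 50% growth inhibition, mean ± S.D. of four independent experiments run in triplicate.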

[2] = Cell cycle arrest in human HeLaS3 cells assessed as accumulation at S phase at 1 uM after 6 hrs by flow cytometry; format: functional, cell-based; conditions: HeLa S3
Summary of the method: (§1)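 HeLa S-3 cells exposed for 6, 12 or 24 h. Cells washed twice in ice-cold PBS, fixed in ice-cold 70% ethanol, and resuspended with 0.1 mg/ml RNase. Stained with […] PI and analysed by flow cytometry. Phase distribution (sub-G1, G1, S, G2/M) is reported as percentage of cells. Controls were untreated.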

[3] = Cell cycle arrest in human HeLaS3 cells assessed as accumulation at G1 phase at 1 uM after 6 hrs by flow cytometry; format: functional, cell-based; conditions: HeLa S3; summary of the method: as §1
[4] = Cell cycle arrest in human HeLaS3 cells assessed as accumulation at G1 phase at 5 uM after 12 hrs by flow cytometry; format: functional, cell-based; conditions: HeLa S3; summary of the method: as §1
[5] = Cell cycle arrest in human HeLaS3 cells assessed as accumulation at G1 phase at 1 uM after 24 hrs by flow cytometry; format: functional, cell-based; conditions: HeLa S3; summary of the method: as §1
[6] = Cell cycle arrest in human HeLaS3 cells assessed as accumulation at G2/M phase at 5 uM after 6 hrs by flow cytometry; format: functional, cell-based; conditions: HeLa S3; summary of the method: as §1
[7] = system: HeLa S3; assay: Induction of apoptosis in human HeLaS3 cells assessed as DNA fragmentation upto 48 hrs by agarose gel electrophoresis; format: functional, cell-based
Summary of the method: (§2)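 HeLa S-3 cells exposed for 12–48 h, then pellets lysed in 0.6% sarcosine, 20 mM Tris-HCl pH 7.4, 20 mM EDTA. Lysate treated with RNase A for 2 h at 50 °C, then proteinase K overnight at 50 °C. DNA extracted with phenol/chloroform, run on 2% agarose in TAE at 50 V, stained with ethidium bromide, and visualised under UV.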

[8] = system: HeLa S3; assay: Induction of apoptosis in human HeLaS3 cells assessed as appearance of fragmented nuclei at 10 times IC50 after 48 hrs by Hoechst staining; format: functional, cell-based
Summary of the method: (§3)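 Stained with Hoechst 33342 (1 µg/ml) for 40 min at 37 °C. Nuclei were examined by confocal laser microscopy, and apoptosis was scored from chromatin condensation and fragmented nuclei.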

[9] = Cell cycle arrest in human HeLaS3 cells assessed as accumulation at sub-G1 phase at 1 uM after 12 hrs by flow cytometry; format: functional, cell-based; conditions: HeLa S3; summary of the method: as §1
[10] = Cell cycle arrest in human HeLaS3 cells assessed as accumulation at S phase at 5 uM after 12 hrs by flow cytometry; format: functional, cell-based; conditions: HeLa S3; summary of the method: as §1
[11] = Cell cycle arrest in human HeLaS3 cells assessed as accumulation at sub-G1 phase at 5 uM after 24 hrs by flow cytometry; format: functional, cell-based; conditions: HeLa S3; summary of the method: as §1
[12] = Cell cycle arrest in human HeLaS3 cells assessed as accumulation at G1 phase at 1 uM after 12 hrs by flow cytometry; format: functional, cell-based; conditions: HeLa S3; summary of the method: as §1
[13] = Cell cycle arrest in human HeLaS3 cells assessed as accumulation at G2/M phase at 1 uM after 12 hrs by flow cytometry; format: functional, cell-based; conditions: HeLa S3; summary of the method: as §1
[14] = Cell cycle arrest in human HeLaS3 cells assessed as accumulation at G2/M phase at 5 uM after 12 hrs by flow cytometry; format: functional, cell-based; conditions: HeLa S3; summary of the method: as §1
[15] = Cell cycle arrest in human HeLaS3 cells assessed as accumulation at S phase at 1 uM after 24 hrs by flow cytometry; format: functional, cell-based; conditions: HeLa S3; summary of the method: as §1
[16] = Cell cycle arrest in human HeLaS3 cells assessed as accumulation at sub-G1 phase at 5 uM after 6 hrs by flow cytometry; format: functional, cell-based; conditions: HeLa S3; summary of the method: as §1
[17] = Cell cycle arrest in human HeLaS3 cells assessed as accumulation at S phase at 1 uM after 12 hrs by flow cytometry; format: functional, cell-based; conditions: HeLa S3; summary of the method: as §1
[18] = system: HeLa S3; assay: Induction of apoptosis in human HeLaS3 cells assessed as appearance of fragmented nuclei at 5 times IC50 after 48 hrs by Hoechst staining; format: functional, cell-based; summary of the method: as §3
[19] = Cell cycle arrest in human HeLaS3 cells assessed as accumulation at G2/M phase at 5 uM after 24 hrs by flow cytometry; format: functional, cell-based; conditions: HeLa S3; summary of the method: as §1
[20] = Cell cycle arrest in human HeLaS3 cells assessed as accumulation at G2/M phase at 1 uM after 24 hrs by flow cytometry; format: functional, cell-based; conditions: HeLa S3; summary of the method: as §1
[21] = Cell cycle arrest in human HeLaS3 cells assessed as accumulation at G1 phase at 5 uM after 6 hrs by flow cytometry; format: functional, cell-based; conditions: HeLa S3; summary of the method: as §1
[22] = Cell cycle arrest in human HeLaS3 cells assessed as accumulation at S phase at 5 uM after 24 hrs by flow cytometry; format: functional, cell-based; conditions: HeLa S3; summary of the method: as §1
[23] = system: HeLa S3; assay: Induction of apoptosis in human HeLaS3 cells assessed as cleaved caspase-3 at 5 times IC50 by Western blot method; format: functional, cell-based
Summary of the method: (§4)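 HeLa S-3 cells treated for 24 h at 5-fold the IC50, alongside non-treated controls. Cells lysed in RIPA buffer (pH 8.0) with protease inhibitors and the whole-cell extract separated by SDS-PAGE, then transferred to PVDF. Blots blocked in 5% skim milk/TTBS and probed with anti-cdc2, cdk2 or cleaved caspase-3 antibodies (1:1000). β-actin (1:5000) served as loading control. Detection by HRP secondary antibody and ECL.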

[24] = Cell cycle arrest in human HeLaS3 cells assessed as accumulation at S phase at 5 uM after 6 hrs by flow cytometry; format: functional, cell-based; conditions: HeLa S3; summary of the method: as §1
[25] = Cell cycle arrest in human HeLaS3 cells assessed as accumulation at sub-G1 phase at 1 uM after 6 hrs by flow cytometry; format: functional, cell-based; conditions: HeLa S3; summary of the method: as §1
[26] = Cell cycle arrest in human HeLaS3 cells assessed as accumulation at sub-G1 phase at 5 uM after 12 hrs by flow cytometry; format: functional, cell-based; conditions: HeLa S3; summary of the method: as §1
[27] = Cell cycle arrest in human HeLaS3 cells assessed as accumulation at G1 phase at 5 uM after 24 hrs by flow cytometry; format: functional, cell-based; conditions: HeLa S3; summary of the method: as §1
[28] = Cell cycle arrest in human HeLaS3 cells assessed as accumulation at G2/M phase at 1 uM after 6 hrs by flow cytometry; format: functional, cell-based; conditions: HeLa S3; summary of the method: as §1
[29] = Cell cycle arrest in human HeLaS3 cells assessed as accumulation at sub-G1 phase at 1 uM after 24 hrs by flow cytometry; format: functional, cell-based; conditions: HeLa S3; summary of the method: as §1
[30] = system: HeLa S3; assay: Induction of apoptosis in human HeLaS3 cells assessed as DNA fragmentation after 24 hrs by agarose gel electrophoresis; format: functional, cell-based; summary of the method: as §2
[31] = Cell cycle arrest in human HeLaS3 cells assessed as increase in cdc2 protein level at 5 times IC50 by Western blot method; format: functional, cell-based; conditions: HeLa S3; summary of the method: as §4
[32] = Cell cycle arrest in human HeLaS3 cells assessed as effect on cdk2 protein level at 5 times IC50 by Western blot method; format: functional, cell-based; conditions: HeLa S3; summary of the method: as §4

CC(C)(C)OC(=O)NCCOc1ccc(CNc2cc3c(cn2)[nH]c2ccccc23)cc1
IC50 [1]: 42 µM

c1ccc(CCCNc2cc3c(cn2)[nH]c2ccccc23)cc1
IC50 [1]: 21 µM

CCNc1cc2c3ccccc3nc-2c[nH]1
IC50 [1]: 19 µM

c1ccc(CCNc2cc3c(cn2)[nH]c2ccccc23)cc1
IC50 [1]: 22 µM

CC(C)(C)CNc1cc2c(cn1)[nH]c1ccccc12
IC50 [1]: 17 µM

c1ccc2c(c1)[nH]c1cnc(NCC3CCCCC3)cc12
Activity [2]: 19.7%
Activity [3]: 48.4%
Activity [4]: 56.7%
Activity [5]: 68.2%
Activity [6]: 31.4%
IC50 [1]: 5.2 µM
Activity [7]: inactive
Activity [8]: Active
Activity [9]: 2.5%
Activity [10]: 12.3%
Activity [11]: 2.8%
Activity [12]: 58.4%
Activity [13]: 28.9%
Activity [14]: 27.4%
Activity [15]: 14.7%
Activity [16]: 2.6%
Activity [17]: 10.5%
Activity [18]: inactive
Activity [19]: 50.5%
Activity [20]: 15.7%
Activity [21]: 51%
Activity [22]: 13.8%
Activity [23]: inactive
Activity [24]: 12.7%
Activity [25]: 3.5%
Activity [26]: 3%
Activity [27]: 29.7%
Activity [28]: 23.1%
Activity [29]: 1.7%

c1ccc(CNc2cc3c(cn2)[nH]c2ccccc23)cc1
Activity [2]: 19%
Activity [3]: 31.5%
Activity [30]: Active
Activity [4]: 13.8%
Activity [5]: 1.1%
Activity [6]: 47.3%
IC50 [1]: 0.12 µM
Activity [8]: Active
Activity [9]: 3.7%
Activity [10]: 12.5%
Activity [11]: 8.3%
Activity [12]: 2.9%
Activity [13]: 84.3%
Activity [14]: 68.1%
Activity [15]: 2.6%
Activity [16]: 3.3%
Activity [17]: 9.4%
Activity [18]: Active
Activity [19]: 80.5%
Activity [20]: 92.2%
Activity [21]: 34%
Activity [31]: Active
Activity [32]: inactive
Activity [22]: 3.9%
Activity [23]: Active
Activity [24]: 12.2%
Activity [25]: 3.8%
Activity [26]: 3%
Activity [27]: 4.9%
Activity [28]: 46.1%
Activity [29]: 3.7%

c1ccc2c(c1)[nH]c1cnccc12 [NORHARMANE]
IC50 [1]: > 100 µM

CNc1cc2c(cn1)[nH]c1ccccc12
IC50 [1]: 101 µM
